Data from ChEMBL document CHEMBL5113407, “Identification and development of a series of disubstituted piperazines for the treatment of Chagas disease” (Eur J Med Chem, 2022).
Converted amounts (≈) assume the structure as drawn. The source made the active and inactive calls. The rule behind the calls is not given here.

Assays:
[1] = test system: Trypanosoma cruzi; assay: Antitrypanosomal activity against intracellularTrypanosoma cruzi amastigote; type: functional, organism-based
In short: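 Intracellular T. cruzi amastigote assay; potency expressed as pEC50 from at least three independent replicates, SD ≤0.2.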

[2] = Inhibition of Trypanosoma cruzi CYP51
[3] = Intrinsic clearance in mouse liver microsomes; type: ADME, Microsome
[4] = test system: Trypanosoma cruzi; assay: Antitrypanosomal activity against Trypanosoma cruzi infected in mouse assessed as decrease in parasite level at 50 mg/kg twice daily for 5 days cotreated with 1-ABT; type: functional, organism-based; details: time 5.0 day
In short: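 Acute infection mouse model; drug given twice daily for 5 days from day 14 post-infection, with 1-ABT 50 mg/kg given 30 min before each dose. Vehicle controls dosed b.i.d. at 10 mL/kg. Whole-body bioluminescence imaging, dorsal and ventral, quantified as total flux (p/s). Cyclophosphamide 200 mg/kg i.p. on days 28, 32 and 36 post-infection to detect relapse. Blood sampled on days 1 and 5 (n = 3).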

[5] = Kinetic solubility of compound; type: physicochemical; details: read-out: Kinetic_solubility
In short: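 Kinetic solubility read by charged aerosol detection (CAD).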

Compound | EC50 [1] [µM] | CLint [3] [mL/min/g] | other results
Cc1ccc(S(=O)(=O)Nc2ccc(CN3CCN(C(=O)c4cccc(C#N)c4)CC3)cc2)cc1 | 0.398 | – | –
Cc1ccc(S(=O)(=O)Nc2ccc(CN3CCN(C(=O)Cc4coc5ccccc45)CC3)cc2)cc1 | 6.31 | – | –
Cc1ccc(S(=O)(=O)Nc2ccc(CN3CCN(C(=O)c4cc(=O)c5ccccc5n4C)CC3)cc2)cc1 | 3.98 | > 50 | solubility kinetic [5]: 29 µM (≈ 15.4 µg/mL)

More lines, main results first:

EC50 [1] [µM] | CLint [3] [mL/min/g] | Compound | other results
– | > 50 | Cc1ccc(S(=O)(=O)Nc2ccc(CN3CCN(C(=O)c4cccc(Cl)c4)CC3)cc2)cc1 | pIC50 [2]: 4.7; Activity [4]: Active
12.6 | – | COc1ccc(S(=O)(=O)Nc2ccc(Cn3cc4c(n3)CN(C(=O)c3cccc(Cl)c3)C4)cc2)cc1 | –
– | > 50 | Cc1ccc(S(=O)(=O)Nc2ccc(CN(C)[C@H]3CCN(C(=O)c4cccc(Cl)c4)C3)cc2)cc1 | –
– | > 50 | Cc1ccc(S(=O)(=O)Nc2ccc(CN(C)[C@@H]3CCN(C(=O)c4cccc(Cl)c4)C3)cc2)cc1 | –
